# Where “and” joins values, the source holds several entries; their conditions need not be identical. Equal values may be shown once.
# Assays:
# [1] = organism: Rattus norvegicus; assay: Compound was tested for inhibition of uptake of [14C]norepinephrine (NE) into rat brain hypothalamus, in vitro.; type: functional
# Method in brief: (§1)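 Rat brain synaptosomes (Whittaker method) incubated with labelled monoamine (1 × 10^-7 mol final) at 37 °C with or without drug. [14C]NE and [14C]5-HT uptake in Krebs-Henseleit bicarbonate pH 7.4 with 11 mmol glucose; [3H]DA uptake in phosphate buffer, corpus striatum synaptosomes. Time: 5 min whole brain, 10 min hypothalamus. Nonspecific binding at 0 °C; membrane filtration, scintillation counting; IC50 from 3–4 concentrations, at least triplicate.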
# [2] = organism: Rattus norvegicus; assay: Compound was tested for inhibition of uptake of [14C]5-HT (5-HT) into rat whole brain, in vitro.; type: functional; method in brief: as §1
# [3] = tested on: Mus musculus; assay: Antidepressant activity was measured by the prevention of tetrabenazine (TBZ) induced ptosis in mice after intraperitoneal administration of the compound.; type: functional; details: ip
# Method in brief: (§2)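 Mice given compound ip in 1% methylcellulose (10 mL/kg), 30 min before tetrabenazine 40 mg/kg base ip; solvent+TBZ control per test. Ptosis scored 30 min after TBZ (+1 min) as 100/50/0% (closed/half/open), not normalized.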
# [4] = Therapeutic index (TI), ratio of LD50 and ED50 (TBZ) in mice after i.p. administration; details: mouse, in vivo, ip
# [5] = Acute toxicity in mice, after intraperitoneal administration.; type: organism-based; details: mouse, in vivo, ip
# Method in brief: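 Mice, groups of 10, given compound suspended in 1% methylcellulose ip at 10 mL/kg, then housed with food and water ad libitum. Observed hourly up to 6 h; deaths recorded at 24 and 48 h.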
# [6] = organism: Rattus norvegicus; assay: Compound was tested for inhibition of uptake of [3H]dopamine (DA) into rat corpus striatum, in vitro.; type: functional; method in brief: as §1
# [7] = tested on: Mus musculus; assay: Prevention of tetrabenazine induced ptosis in mice following i.p. administration.; type: functional; details: ip; method in brief: as §2
# [8] = tested on: Rattus norvegicus; assay: Ability to inhibit re uptake of [14C]norepinephrine in synaptosomes from rat whole brain, was determined 1 hr after intraperitoneal administration of 80 mg of compound.; type: functional
# Method in brief: (§3)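 Ex vivo/in vitro: rats dosed orally or ip, killed 1 h later; whole-brain synaptosomes from a pool of n=3 rats; [14C]NE or [14C]5-HT uptake (Krebs-Henseleit bicarbonate, pH 7.4, 11 mmol glucose; 1 × 10^-7 mol labelled amine, 37 °C, 5 min), filtration, scintillation counting; quadruplicate determinations, mean ± SD as % of control-animal uptake.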
# [9] = tested on: Rattus norvegicus; assay: Ability to inhibit re uptake of [14C]norepinephrine in synaptosomes from rat whole brain, was determined 1 h after peroral administration of 80 mg of compound.; type: functional, organism-based; method in brief: as §3
# [10] = Partition coefficient (logP); type: physicochemical; details: octanol/water
# [11] = tested on: Rattus norvegicus; assay: Ability to inhibit re uptake of [14C]5-HT in synaptosomes from rat whole brain, was determined 1 h after peroral administration of 80 mg of compound.; type: functional, organism-based; method in brief: as §3
# [12] = tested on: Rattus norvegicus; assay: Ability to inhibit re uptake of [14C]-5-HT in synaptosomes from rat whole brain, was determined 1 h after intraperitoneal administration of 80 mg of compound.; type: functional; method in brief: as §3
# [13] = tested on: Mus musculus; assay: Prevention of tetrabenazine (TBZ)-induced ptosis in mice after intraperitoneal administration.; type: functional, organism-based; method in brief: as §2
# [14] = Compound was tested for acute toxicity in mice, after intravenous administration of the compound.; type: organism-based; details: mouse, in vivo
# [15] = tested on: Mus musculus; assay: Enhancement of spontaneous motor activity (SMA) in mice after oral administration of 0.3 mg/kg of the compound. Accumulated motility counts during second hour of observation, was reported.; type: functional
# [16] = tested on: Mus musculus; assay: Enhancement of spontaneous motor activity (SMA) in mice after oral administration of 1 mg/kg of the compound. Accumulated motility counts during second hour of observation, was reported.; type: functional
# [17] = tested on: Mus musculus; assay: Enhancement of spontaneous motor activity (SMA) in mice after oral administration of 1 mg/kg of the compound. Accumulated motility counts during first hour of observation, was reported.; type: functional
# [18] = organism: Mus musculus; assay: Percent enhancement of spontaneous motor activity (SMA) was observed. Accumulated motility counts during second hour of observation, was reported.; type: functional
# [19] = organism: Mus musculus; assay: Percent enhancement of spontaneous motor activity (SMA) was observed. Accumulated motility counts during first hour of observation, was reported.; type: functional
# [20] = organism: Mus musculus; assay: Percent enhancement of spontaneous motor activity (SMA) was observed. Accumulated motility counts during one hour of observation, was reported.; type: functional
# [21] = organism: Rattus norvegicus; assay: Compound was tested for inhibition of uptake of [14C]5-HT (5-HT) into rat whole brain, in vitro; Not determined.; type: functional; method in brief: as §1
# [22] = organism: Rattus norvegicus; assay: Compound was tested for inhibition of uptake of [14C]norepinephrine (NE) into rat brain hypothalamus, in vitro; Not determined.; type: functional; method in brief: as §1
# [23] = tested on: Rattus norvegicus; assay: Ability to inhibit re uptake of [14C]norepinephrine in synaptosomes from rat whole brain, was determined 1 hr after peroral administration of 80 mg of compound.; type: functional; method in brief: as §3
# [24] = tested on: Mus musculus; assay: Prevention of tetrabenazine (TBZ) induced ptosis in mice after intraperitoneal administration; b denotes 'No activity detected up to a dose of one-fifth of the LD ip in mice; type: functional, organism-based; method in brief: as §2
smiles,measurement,setting,value
CNCCCN1c2ccccc2CCc2ccccc21 [DESIPRAMINE],IC50,[1],25 nM
same,IC50,[2],0.011 µM
CCCCOc1ccc([C@@H]2c3ccccc3[C@@H]3[C@H]2CCCN3C)cc1,ED50,[3],10 mg/kg
same,selectivity ratio,[4],14
same,LD50,[5],134 mg/kg
CN1CCC[C@H]2[C@H](c3ccc(N)cc3)c3ccccc3[C@H]21,IC50,[1],110 nM
same,IC50,[6],240 nM
same,selectivity ratio,[4],500
same,IC50,[2],~100 µM
same,LD50,[5],50 mg/kg
same,ED50,[7],0.1 mg/kg
CCCCOc1ccc([C@@H]2c3ccccc3[C@H]3NCCC[C@@H]23)cc1,ED50,[3],1 mg/kg
same,selectivity ratio,[4],46
same,LD50,[5],46 mg/kg
CCCN1CCC[C@H]2[C@H](c3ccccc3)c3ccccc3[C@H]21,IC50,[1],410 nM
same,IC50,[6],110 nM
same,selectivity ratio,[4],30
same,IC50,[2],> 100 µM
same,LD50,[5],24 mg/kg
same,ED50,[7],0.8 mg/kg
Cc1ccc([C@@H]2c3cc(O)ccc3[C@H]3NCCC[C@@H]23)cc1,Uptake,[8],68.2% and 62%
same,ED50,[3],1 mg/kg
same,Uptake,[9],> 90%
same,IC50,[1],31 nM
same,IC50,[6],17 nM
same,logP,[10],3.13
same,selectivity ratio,[4],67
same,Uptake,[11],90.4% and 86.9%
same,IC50,[2],0.28 µM
same,LD50,[5],67 mg/kg
same,Uptake,[12],> 90% and 84.9%
COc1cc2c(cc1OC)[C@H]1NCCC[C@H]1[C@H]2c1cccnc1,ED50,[13],No activity detected up to a dose of 1/5 LD50 ip in mice
same,LD50,[14],30 mg/kg
Cc1ccc([C@@H]2c3cc(O)ccc3[C@H]3NCCC[C@@H]23)cc1N,Uptake,[8],80% and > 90% and 87.7%
same,ED50,[3],3 mg/kg
same,Uptake,[9],> 90% and 83.5% and 88.1%
same,IC50,[1],40 nM
same,IC50,[6],100 nM
same,logP,[10],2.33
same,selectivity ratio,[4],70
same,Uptake,[11],> 90%
same,IC50,[2],0.43 µM
same,LD50,[5],210 mg/kg
same,Uptake,[12],> 90%
c1ccc2c(c1)[C@@H](c1ccncc1)[C@@H]1CCCN[C@H]21,ED50,[3],2 mg/kg
same,selectivity ratio,[4],10
same,LD50,[5],20 mg/kg
Nc1ccc([C@@H]2c3ccccc3[C@H]3NCCC[C@@H]23)cc1,Basis motility,[15],5501
same,Basis motility,[16],12001
same,Exploration motility,[17],7924
same,IC50,[1],7.4 nM
same,Basis motility,[18],-7
same,IC50,[6],44 nM
same,selectivity ratio,[4],500
same,IC50,[2],> 100 µM
same,Exploration motility,[19],-4
same,LD50,[5],50 mg/kg
same,Exploration motility,[20],116
same,ED50,[7],0.1 mg/kg
COc1ccc([C@@H]2c3ccccc3[C@@H]3[C@H]2CCCN3C)cc1,ED50,[3],5 mg/kg
same,selectivity ratio,[4],19
same,LD50,[5],95 mg/kg
Cc1ccc([C@H]2c3cc(O)ccc3[C@H]3NCCC[C@@H]23)cc1N,ED50,[3],10 mg/kg
same,LD50,[5],67 mg/kg
COc1ccc([C@H]2c3ccccc3[C@@H]3[C@H]2CCCN3C)cc1,IC50,[21],No compound available
same,IC50,[22],No compound available
CN1CCC[C@H]2[C@@H](c3ccc(O)cc3)c3ccccc3[C@H]21,IC50,[21],No compound available
same,IC50,[22],No compound available
COc1cc2c(cc1OC)[C@H]1NCCC[C@H]1[C@@H]2c1ccccc1,IC50,[21],No compound available
same,IC50,[22],No compound available
Oc1ccc([C@@H]2c3ccccc3[C@H]3NCCC[C@@H]23)cc1,ED50,[3],2 mg/kg
same,selectivity ratio,[4],15
same,LD50,[5],30 mg/kg
Nc1ccc([C@H]2c3ccccc3[C@H]3NCCC[C@@H]23)cc1,IC50,[1],180 nM
same,IC50,[6],330 nM
same,IC50,[2],20 µM
same,LD50,[5],20 mg/kg
same,ED50,[7],3 mg/kg
COc1cc2c(cc1OC)[C@H]1NCCC[C@H]1[C@@H]2c1ccc(N)cc1,IC50,[21],No compound available
same,IC50,[22],No compound available
Nc1ccc([C@@H]2c3cc(O)ccc3[C@H]3NCCC[C@@H]23)cc1,IC50,[1],15 nM
same,IC50,[6],46 nM
same,Uptake,[23],> 90%
same,logP,[10],1.91
same,selectivity ratio,[4],1500
same,Uptake,[11],> 90%
same,IC50,[2],1.6 µM
same,LD50,[5],150 mg/kg
same,Uptake,[12],> 90%
same,ED50,[7],0.1 mg/kg
COc1ccc2c(c1)[C@H](c1ccc(C(C)C)cc1)[C@@H]1CCCN[C@H]21,ED50,[24],No activity detected up to a dose of 1/5 LD50 ip in mice
same,LD50,[5],37 mg/kg
COc1ccc2c(c1)[C@@H](c1ccc(N(C)C)cc1)[C@@H]1CCCN[C@H]21,IC50,[21],No compound available
same,IC50,[22],No compound available
CN1CCC[C@H]2[C@H](c3ccc(O)cc3)c3ccccc3[C@H]21,ED50,[3],5 mg/kg
same,selectivity ratio,[4],36
same,LD50,[5],178 mg/kg
Cc1ccc([C@@H]2c3ccccc3[C@@H]3[C@H]2CCCN3C)cc1,Uptake,[9],> 90% (2×) and 76.3%
same,IC50,[1],65 nM
same,IC50,[6],90 nM
same,logP,[10],3.83
same,selectivity ratio,[4],77
same,Uptake,[11],> 90% (2×) and 88.1%
same,IC50,[2],> 100 µM
same,LD50,[5],232 mg/kg
same,Uptake,[12],> 90%
same,ED50,[7],3 mg/kg
CN1CCC[C@H]2[C@H](c3ccccc3)c3ccccc3[C@H]21,IC50,[1],12 nM
same,IC50,[6],100 nM
same,selectivity ratio,[4],185
same,IC50,[2],~100 µM
same,LD50,[5],74 mg/kg
same,ED50,[7],0.4 mg/kg
COc1ccc2c(c1)[C@@H](c1ccc(C)cc1)[C@@H]1CCCN[C@H]21,IC50,[21],No compound available
same,IC50,[22],No compound available
c1ccc([C@@H]2c3ccccc3[C@H]3NCCC[C@@H]23)cc1,IC50,[1],18 nM
same,IC50,[6],20 nM
same,selectivity ratio,[4],39
same,IC50,[2],~100 µM
same,LD50,[5],27 mg/kg
same,ED50,[7],0.7 mg/kg

# Reference: ChEMBL document CHEMBL1122631, “2,3,4,4a,5,9b-Hexahydro-1H-indeno[1,2-b]pyridines: potential antidepressants” (J Med Chem, 1984)
